Measurements: ChEMBL document CHEMBL1124622, “Synthesis and antiviral activity of 3'-C-cyano-3'-deoxynucleosides” (J Med Chem, 1989)
Values after ≈ are worked out from the molar mass of the structure shown.

Experiments:
[1] = Minimum cytotoxic concentration in HeLa cell cultures; type: cell-based; conditions: human, HeLa cells
[2] = Minimum cytotoxic concentration in primary rabbit kidney cell cultures; type: cell-based, Oryctolagus cuniculus; conditions: primary rabbit kidney cells
[3] = test system: Vaccinia virus; assay: (§1) Minimum inhibitory concentration against Vaccinia virus in primary rabbit kidney cell cultures; type: functional; conditions: Orthopoxvirus vaccinia
Outline: (§2)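 Confluent HeLa, Vero or primary rabbit kidney cell cultures in microtiter trays are inoculated with 100 CCID50 of virus. After 1 h adsorption, residual virus is removed and cells are incubated with varying compound concentrations. Cytopathogenicity is recorded once it is complete in untreated virus-infected controls. MIC is the concentration inhibiting virus-induced cytopathogenicity.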

[4] = test system: Semliki Forest virus; assay: Minimum inhibitory concentration against forest virus in Vero cell cultures; type: functional; outline: as §2
[5] = test system: Mammalian orthoreovirus 1; assay: Minimum inhibitory concentration against reovirus in Vero cell cultures; type: functional; outline: as §2
[6] = test system: Coxsackievirus B4; assay: Minimum inhibitory concentration against Coxsackie virus B4 in Vero cell cultures; type: functional; conditions: Enterovirus B; outline: as §2
[7] = Minimum cytotoxic concentration in Vero cell cultures; type: cell-based; conditions: chlorocebus sabaeus, Vero cells
[8] = In vitro minimum cytotoxic concentration in C3H embryo fibroblast cells.; type: functional; conditions: Mus musculus
Outline: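 Minimal cytotoxic concentration in C3H mouse embryo cells, run in the same 48-well setup as the MSV transformation assay: the concentration producing microscopically visible alteration of cell morphology.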

[9] = test system: Sindbis virus; assay: Minimum inhibitory concentration against Sindbis virus in Vero cell cultures; type: functional; outline: as §2
[10] = test system: Human respirovirus 3; assay: Minimum inhibitory concentration against parainfluenza 3 virus in Vero cell cultures; type: functional; outline: as §2
[11] = test system: Vesicular stomatitis virus; assay: (§3) Minimum inhibitory concentration against Vesicular stomatitis virus in primary rabbit kidney cell cultures; type: functional; outline: as §2
[12] = test system: Moloney murine sarcoma virus; assay: In vitro effective dose against Moloney murine sarcoma virus induced transformation of C3H embryo fibroblast cells.; type: functional; conditions: read-out: ED50 (the source's name)
Outline: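 C3H mouse embryo cells are seeded at 20 000 cells/mL per well and grown 24 h. They are infected with 80 foci-forming units of Moloney MSV for 90 min, then given fresh medium with varying compound concentrations. Transformation is examined microscopically after 6-7 days. ED50 is the dose giving a 50% reduction in transformation.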

[13] = test system: Human immunodeficiency virus 1; assay: Effective dose against HIV-1 induced cytopathogenicity in human MT-4 cell.; type: functional; conditions: Human immunodeficiency virus 1, MT4; read-out: ED50 (the source's name)
Outline: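 HIV (HTLV-III_B) is taken from the culture supernatant of a persistently infected HUT-78 line. Human MT-4 lymphocytes are infected and the assay scores inhibition of virus-induced cytopathogenicity. ED50 is the dose giving 50% protection of MT-4 cells against the viral cytopathic effect.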

[14] = test system: HeLa; assay: Minimum inhibitory concentration against Vesicular stomatitis virus in HeLa cell cultures; type: functional; conditions: Homo sapiens; outline: as §2
[15] = test system: HeLa; assay: Minimum inhibitory concentration against polio virus 1 in HeLa cell cultures; type: functional; conditions: Homo sapiens; outline: as §2
[16] = species: Homo sapiens; assay: Cytotoxic dose against uninfected human MT-4 cell; type: functional; conditions: MT4, read-out: CD50 (the source's name)
Outline: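 Cytotoxicity counterpart of the HIV assay: uninfected human MT-4 lymphocytes exposed to the compounds. CD50 is the dose that reduces viability of these uninfected cells by 50%.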

[17] = test system: HeLa; assay: Minimum inhibitory concentration against Coxsackie virus B4 in HeLa cell cultures; type: functional; conditions: Homo sapiens; outline: as §2
[18] = species: Oryctolagus cuniculus; assay: as §1; type: functional; outline: as §2
[19] = species: Oryctolagus cuniculus; assay: Minimum inhibitory concentration against Herpes simplex virus 2 (G) in primary rabbit kidney cell cultures; type: functional; outline: as §2
[20] = species: Oryctolagus cuniculus; assay: as §3; type: functional; outline: as §2
[21] = species: Oryctolagus cuniculus; assay: Minimum inhibitory concentration against Herpes simplex virus 1(KOS) in primary rabbit kidney cell cultures; type: functional; outline: as §2
[22] = species: Oryctolagus cuniculus; assay: Minimum cytotoxic concentration in primary rabbit kidney cell cultures

Compound	MCC [1] [µg/mL]	MCC [2] [µg/mL]	MIC [3] [µg/mL]	MIC [4] [µg/mL]	MIC [5] [µg/mL]	MIC [6] [µg/mL]	MCC [7] [µg/mL]	MCC [8] [µg/mL]	MIC [9] [µg/mL]	MIC [10] [µg/mL]	MIC [11] [µg/mL]	EC50 [12] [µg/mL]	EC50 [13] [µM]	MIC [14] [µg/mL]	MIC [15] [µg/mL]	CC50 [16] [µM]	MIC [17] [µg/mL]	also measured
Cc1cn([C@H]2C[C@H](C#N)[C@@H](CO)O2)c(=O)[nH]c1=O	200	100	20 (≈ 79.6 µM)	> 10	> 10	> 10	> 10	80	> 10	> 10	> 40	> 16	> 16	> 100	> 100	30	> 100	–
Cc1cn(C2CC(C#N)C(CO[Si](C)(C)C(C)(C)C)O2)c(=O)[nH]c1=O (centres undefined)	100	> 100	> 40	> 100	20 (≈ 54.7 µM)	> 100	> 100	80	> 100	> 100	> 40	> 16	> 16	> 40	> 40	31	> 40	–
NC(=O)c1ncn([C@@H]2O[C@H](CO)[C@@H](O)[C@H]2O)n1 [RIBAVIRIN]	> 200	–	–	300 (≈ 1230 µM)	70 (≈ 287 µM)	100 (≈ 409 µM)	> 400	–	70 (≈ 287 µM)	40 (≈ 164 µM)	–	–	–	20 (≈ 81.9 µM)	70 (≈ 287 µM)	–	70 (≈ 287 µM)	MIC [18]: 10 µg/mL (≈ 40.9 µM); MIC [19]: > 400 µg/mL; MIC [20]: 300 µg/mL (≈ 1230 µM); MIC [21]: > 400 µg/mL; MCC [22]: > 400 µg/mL
CC(C)(C)[Si](C)(C)OC[C@H]1O[C@@H](n2ccc(=O)[nH]c2=O)[C@H](O[Si](C)(C)C(C)(C)C)[C@@H]1C#N	> 40	> 10	> 4	> 4	> 4	> 4	> 10	> 8	> 4	> 4	> 4	5.6 (≈ 11.6 µM)	3.2	> 10	> 10	6.6	> 10	–
CC(C)(C)[Si](C)(C)OCC1OC(n2ccc(N)nc2=O)C(O[Si](C)(C)C(C)(C)C)C1C#N (centres undefined)	> 4	> 10	> 4	> 4	> 4	> 4	10	8	> 4	> 4	> 4	> 1.6	> 3.2	> 1	> 1	6.1	> 1	–
CC(=O)Nc1ccn(C2OC(CO[Si](C)(C)C(C)(C)C)C(C#N)C2O[Si](C)(C)C(C)(C)C)c(=O)n1 (centres undefined)	> 4	> 4	> 1	> 4	> 4	> 4	> 4	> 3.2	> 4	> 4	> 1	2.2 (≈ 4.21 µM)	> 3.2	> 1	> 4	4.8	2 (≈ 3.83 µM)	–
N#CC1C(CO)OC(n2ccc(N)nc2=O)C1O (centres undefined)	100	> 100	40 (≈ 159 µM)	> 100	> 100	> 100	200	> 200	> 100	> 100	> 100	43 (≈ 170 µM)	> 10	70 (≈ 278 µM)	> 40	22.7	> 40	–
CC(C)(C)[Si](C)(C)OC[C@H]1O[C@@H](n2ccc(=O)[nH]c2=O)[C@H](O[Si](C)(C)C(C)(C)C)[C@H]1C#N	4	> 4	> 1	> 1	> 1	> 1	4	> 3.2	> 1	> 1	> 1	2.2 (≈ 4.57 µM)	> 6.04	> 1	> 4	1.6	> 4	–
N#C[C@@H]1[C@@H](O)[C@H](n2cnc3c(N)ncnc32)O[C@@H]1CO	400	200	4 (≈ 14.5 µM)	20 (≈ 72.4 µM)	> 100	100 (≈ 362 µM)	200	> 40	10 (≈ 36.2 µM)	70 (≈ 253 µM)	> 200	6.6 (≈ 23.9 µM)	> 1.6	150 (≈ 543 µM)	> 200	2.9	> 200	–
Nc1ncnc2c1ccn2[C@@H]1O[C@H](CO)[C@@H](O)[C@H]1O [TUBERCIDIN]	> 0.4	–	0.1 (≈ 0.376 µM)	> 0.1	> 0.1	> 0.1	0.4	–	0.2 (≈ 0.751 µM)	> 0.1	0.07 (≈ 0.263 µM)	–	–	0.07 (≈ 0.263 µM)	0.4 (≈ 1.5 µM)	–	0.4 (≈ 1.5 µM)	MCC [22]: > 0.4 µg/mL
Nc1nccc2c1ncn2[C@@H]1C[C@H](CO)[C@@H](O)[C@H]1O [3-DEAZAARISTEROMYCIN A]	> 400	> 400	2 (≈ 7.57 µM)	> 400	7 (≈ 26.5 µM)	100 (≈ 378 µM)	400	–	300 (≈ 1140 µM)	4 (≈ 15.1 µM)	0.7 (≈ 2.65 µM)	–	–	1 (≈ 3.78 µM)	> 400	–	> 400	–
Cc1cn(C2OC(CO)C(C#N)C2O)c(=O)[nH]c1=O (centres undefined)	> 400	400	150 (≈ 561 µM)	300 (≈ 1120 µM)	> 200	> 100	> 200	> 250	150 (≈ 561 µM)	> 100	> 200	> 250	> 250	> 200	> 200	232	> 200	–
Cc1cn(C2C=C(C#N)C(CO)O2)c(=O)[nH]c1=O (centres undefined)	400	200	> 100	> 40	> 40	> 100	> 100	> 250	> 100	> 40	> 100	191 (≈ 766 µM)	> 50	150 (≈ 602 µM)	> 200	24	> 200	–
Cc1cn([C@H]2C[C@@H](C#N)[C@@H](CO)O2)c(=O)[nH]c1=O	> 400	> 400	> 400	> 400	> 200	> 400	> 400	> 250	> 400	> 200	> 400	> 250	> 250	> 400	> 400	> 250	> 400	–
CC(C)(C)[Si](C)(C)OC[C@H]1O[C@@H](n2cnc3c(N)ncnc32)[C@H](O[Si](C)(C)C(C)(C)C)[C@@H]1C#N	400	10	> 4	> 4	> 4	> 4	10	8	> 4	> 4	> 4	> 1.6	2.1	150 (≈ 297 µM)	> 200	5.1	> 200	–
N#C[C@H]1[C@@H](O)[C@H](n2ccc(=O)[nH]c2=O)O[C@@H]1CO	> 200	> 200	> 200	> 100	> 100	> 100	> 200	> 200	> 100	> 100	> 200	> 200	> 80	> 200	> 200	147	> 200	–
N#C[C@@H]1[C@@H](O)[C@H](n2ccc(=O)[nH]c2=O)O[C@@H]1CO	> 400	> 200	4 (≈ 15.8 µM)	> 200	> 200	> 200	400	400	> 200	> 200	> 200	260 (≈ 1030 µM)	> 400	> 200	> 200	> 400	> 200	–
